Screening data: PubChem BioAssay, several laboratories
Dynein transport: blocks dynein driven cargo transport along microtubules | 3617.4 mouse cells, GR-EGFP nuclear translocation imaging; test concentration mostly 20 µM; stimulated with dexamethasone, 1 µM; active compounds read low | z-score, hits read low | 220,000 compounds, 0.47% hits;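 active = plate z-score of nuclear minus cytoplasmic receptor signal below a set negative limit, without overly bright fluorescence or cell loss, cut at about -3.5 in these data, passing the limit was not always enough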;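 also: z-score of nuclear minus cytoplasmic ring GR-EGFP intensity difference per well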
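Buffer or medium – tet-free medium with charcoal-stripped serum · Signal – automated 10x imaging of fixed Hoechst-stained cells · Also added – dexamethasone agonist, 1.0 µM final, for 30 min · Incubation – induction 48 h, compound 1 h, agonist 30 min · Read-out – GR-EGFP nuclear translocation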
p-CIP stab down: compounds decreasing mouse p/CIP protein stability. Q05BA5. F442A p/CIP-EGFP cells, EGFP fluorescence, 16 h. decrease of EGFP signal, % at 10 µM. 290,000 compounds, 0.01% hits;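 active = EGFP signal decrease of at least 30% at 10 µM or well 3 SD below plate mean, unless failing retest; inactive = the rest, including hits failing retest or dose response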
V-ATPase pH: alters yeast V-ATPase proton transport. S. cerevisiae, pHLuorin cytosolic pH fluorescence. response, % at 10 µM. 350,000 compounds, 0.37% hits; in the data active = response mostly above about 7.3%, no sharp cut-off; inactive = mostly below about 5.4%; also: actives read high
Cl transport mod: modulates chloride dependent transport by human KCC2; B-score of Tl+ flux slope (higher = more flux/activation; lower = inhibition) at 10 µM; Q9H2X9; 190,000 compounds, 2.2% hits; KCC2 cells, thallium flux FluoZin-2 fluorescence;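 active = thallium flux slope and its plate-corrected score both differing from the plate sample mean at a set confidence after two filtering rounds, in either direction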;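 also: slope of fluorescence scaled to starting intensity during 10 to 20 s after thallium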
ABCB6 inh 2: blocks the human ABCB6 transporter; AID 602162; K562-ABCB6 porphyrin accumulation, flow cytometry, 1 h; active compounds read low; 360,000 compounds, 0.19% hits; fluorescence ratio to DMSO, % at 10 µM; Q9NP58;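 active = fluorescence ratio to DMSO below 75%, the collection mean minus 3 SD; inconclusive = too few cells collected in the well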;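 also: signal is porphyrin accumulated inside mitochondria; 100% equals median channel fluorescence of DMSO control wells; lower ratio means ABCB6 inhibition with less porphyrin fluorescence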
Target sequence (Q9NP58 whole entry, looked up): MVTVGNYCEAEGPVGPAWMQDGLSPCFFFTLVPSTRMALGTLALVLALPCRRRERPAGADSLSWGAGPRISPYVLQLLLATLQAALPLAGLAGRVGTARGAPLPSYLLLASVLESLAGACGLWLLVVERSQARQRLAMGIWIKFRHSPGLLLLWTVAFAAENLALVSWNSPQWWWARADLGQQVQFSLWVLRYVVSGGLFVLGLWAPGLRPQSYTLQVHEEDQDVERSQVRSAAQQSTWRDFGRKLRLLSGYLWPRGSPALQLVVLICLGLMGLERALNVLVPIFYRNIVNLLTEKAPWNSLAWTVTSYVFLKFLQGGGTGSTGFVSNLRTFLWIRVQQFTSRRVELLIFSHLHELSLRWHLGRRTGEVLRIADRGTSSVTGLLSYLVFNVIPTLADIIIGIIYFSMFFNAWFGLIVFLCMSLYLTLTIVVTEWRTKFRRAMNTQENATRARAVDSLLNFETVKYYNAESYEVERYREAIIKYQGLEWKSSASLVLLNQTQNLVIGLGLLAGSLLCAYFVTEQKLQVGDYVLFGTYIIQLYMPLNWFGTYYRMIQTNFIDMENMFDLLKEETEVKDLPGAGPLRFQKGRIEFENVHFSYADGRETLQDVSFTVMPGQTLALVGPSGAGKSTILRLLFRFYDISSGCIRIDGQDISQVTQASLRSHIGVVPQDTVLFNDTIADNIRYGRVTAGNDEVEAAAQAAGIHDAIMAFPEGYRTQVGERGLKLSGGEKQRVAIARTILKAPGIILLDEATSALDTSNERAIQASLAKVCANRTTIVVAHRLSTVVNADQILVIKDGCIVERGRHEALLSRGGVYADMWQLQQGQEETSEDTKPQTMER
Dynein inh conf: dynein cargo transport inhibition, confirmation | 3617.4 GR-EGFP nuclear translocation imaging, dexamethasone-induced | calls only at 20 µM | 1,000 compounds, 69% hits | shares compounds with Dynein transport;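 active = inhibition of receptor movement into the nucleus at or above a set limit in both runs, with normal cell brightness and cell count; inconclusive = limit reached in only one run, brightness and count normal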;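 also: dexamethasone at 1 µM final in well for 30 min; nuclear minus cytoplasmic GR-EGFP mean intensity difference in channel 2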
The depositor's hits bear a star; i = inactive; u = inconclusive; x = no result shown; + = active, no number. Shown is part of a subset that was picked to be rich in hits.

SMILES	Dynein transport	p-CIP stab down	V-ATPase pH	Cl transport mod	ABCB6 inh 2	Dynein inh conf
Cc1ccc(C(C[N+](=O)[O-])n2nc(C)cc2C)cc1 (stereo not drawn)	-5.31*	2.3	6.8	-1.72	94.0	i
COc1ccccc1/C=C/C=N/n1c(-c2ccc(C)cc2)n[nH]c1=S	-0.00934	0.7	2.4	3.26	98.0	x
CNC(=S)c1cc(C(C)(C)C)c(O)c(C(C)(C)C)c1	-0.128	-1.4	9.5	-0.555	97.0	x
O=C(/C=C/c1ccco1)Nc1ccccc1N1CCCC1	-3.62*	-12.8	1.7	0.618	103.0	i
O=C(Sc1ccccc1)c1cccc(Cn2cc(C(F)(F)F)ccc2=O)c1	-3.93*	1.1	2.7	-0.346	98.0	+
COc1ccccc1NC(=O)CCCc1nc(-c2ccc(OC)c(OC)c2)no1	2.08	-10.4	1.0	-0.198	97.0	x
Cc1cc(C(=O)CCl)c(C)n1Cc1ccco1	-6.01*	-14.6	4.4	x	100.0	+
Cc1ccccc1CS(=O)(=O)c1nnc([C@H](Cc2ccccc2)NC(=O)OC(C)(C)C)o1	-5.52*	-3.9	-2.9	x	94.0	+
CCN1CCN(c2ccc(NC(=O)c3ccc([N+](=O)[O-])o3)cc2Cl)CC1	-4.2*	-12.8	0.8	-1.52	103.0	+
N#CCCN(C(=O)CCl)c1cccc(Cl)c1	-3.81*	-9.4	-2.2	-0.607	102.0	+
O=C(NCc1ccccc1)c1nc(S(=O)(=O)Cc2ccccc2)ncc1Cl	x	-18.2	0.4	x	102.0	x
COc1cc(/C=C/C(=O)c2ccc(F)cc2)cc(OC)c1OC	-4.7*	4.1	-1.2	-2.06	100.0	+
O=C(CCN1CCN(c2ccccc2F)CC1)c1ccc(Br)cc1	-4.27*	0.3	2.8	x	91.0	i
O=C(CCl)Nc1cc(-c2ccccc2)nn1-c1ccccc1	-4.85*	-2.2	3.4	0.115	100.0	+
Cc1ccc2[nH]c(=O)c(CN(CC3CCCO3)C(=S)NCc3ccco3)cc2c1 (stereo not drawn)	-0.0216	3.3	0.2	-0.0145	115.0	x
Cc1cc(C(=O)CCl)c(C)n1-c1ccon1	-5.55*	0.7	-1.7	0.0114	93.0	+
CCOc1cc(/C=C2\C(=O)N(Cc3ccco3)C(C)=C2C(=O)OC)ccc1O	-4.35*	15.4	-8.4	-0.365	95.0	+
Cc1csc(SCC(=O)NCc2cccc(Cl)c2)n1	0.123	0.7	1.5	-0.417	99.0	x
Cc1ccc(/C=C2/Sc3ccccc3N(CC(=O)NCC3CCCO3)C2=O)cc1 (stereo not drawn)	x	-1.4	1.6	x	99.0	x
C[C@@H]1CN([C@@H](C)CO)C(=O)Cc2cc(NS(=O)(=O)c3cn(C)cn3)ccc2O[C@@H]1CN(C)C(=O)Nc1ccccc1	x	x	-3.8	x	101.0	x
Cc1ccc(CNC(=O)CCc2nnc3ccc(N4CCC5(CC4)OCCO5)nn23)cc1	x	7.1	2.0	x	100.0	x
O=C1CCCC(O)=C1C(C#Cc1ccccc1)C1=C(O)CCCC1=O	-5.55*	-15.2	3.2	-0.617	103.0	+
CCCN(CCC)C(=O)c1cc([N+](=O)[O-])cc2c1-c1ccc([N+](=O)[O-])cc1C2=C(C#N)C#N	-4.62*	-32.3	x	-0.536	x	+
O=c1cc(-c2ccccc2)[nH]n1-c1ccccc1	x	x	-1.1	x	96.0	x
COc1cccc(C=C(C(C)=O)C(=O)c2ccccc2)c1	x	x	x	x	99.0	x
SMILES	Dynein transport	p-CIP stab down	V-ATPase pH	Cl transport mod	ABCB6 inh 2	Dynein inh conf
COc1ccc(-c2cc3nc4ccccc4n3c(N)c2C#N)cc1	1.98	-13.9	1.6	-0.0235	92.0	x
CSc1ccccc1NC(=O)Nc1cccc(Cl)c1C	0.452	9.3	1.5	-0.0883	98.0	x
COc1ccc(F)cc1S(=O)(=O)N1CCc2ccccc2C1	x	x	2.0	x	105.0	x
Cc1nc2c(ccc3nc(NC(=O)c4ccc(S(=O)(=O)N(C)C)cc4)sc32)s1	-4.13*	-2.2	0.0	-0.0987	92.0	i
O=[N+]([O-])c1ccc(/C=C/C2=NN(c3ccccc3)C(c3ccco3)C2)o1 (stereo not drawn)	-6.82	-307.8	-5.9	-0.751	i	+
CCN(CC)C(=O)c1cccc(-c2csc(C(C)(O)c3ccc(F)c(F)c3)n2)c1 (stereo not drawn)	x	x	x	x	96.0	x
CCOC(=O)c1c(-c2ccc(C)o2)csc1NC(=S)NC(=O)N(C)C	-3.83*	4.4	-9.0	x	92.0	i
CCn1ccc(C(=O)Nc2ccsc2C(=O)OC)n1	x	9.2	-6.0	x	99.0	x
COC(=O)C1=C(C(=O)OC)C(c2ccc(OC)c(OC)c2)c2sc(=O)[nH]c2S1 (stereo not drawn)	-0.702	1.7	-1.1	-0.145	100.0	x
Cc1ccc2cc(CN(CC3CCCO3)C(=S)NCc3ccco3)c(=O)[nH]c2c1 (stereo not drawn)	-3.55*	-17.0	2.2	-0.321	99.0	i
CC(=O)Oc1ccc(N(C(C)=O)S(=O)(=O)c2ccc(C)cc2)c2ccccc12	x	x	-0.3	x	87.0	x
N#C/C(=C/c1ccc(N2CCCCC2)o1)c1cccc(F)c1	-4.28	-8.1	-0.1	x	162.0	i
Cc1sc(NC(=O)c2sc3nc4c(C)cccc4cc3c2N)c(C#N)c1C	-4.92	-5.6	-2.6	0.541	388.0	+
CCCCCN(C(=O)CCC(=O)OCc1ccccc1F)c1c(N)n(CCCC)c(=O)[nH]c1=O	x	x	0.7	x	93.0	x
O=c1c(Cl)nc2cc(Cl)ccc2n1CCNc1ncc(C(F)(F)F)cc1Cl	-4.49*	-2.3	0.3	x	87.0	i
O=c1oc(-c2ccco2)nc2ccccc12	-3.55*	-15.1	-0.4	-1.21	104.0	i
CC1(C(=O)Nc2ccc(Cl)cc2)Cc2c(-c3ccc(C(N)=O)cc3)ccnc2O1 (stereo not drawn)	x	x	x	x	110.0	x
CC(=O)N(CCC(c1ccco1)C(C)C)Cc1ccc(Cl)cc1 (stereo not drawn)	-4.66*	3.6	2.1	-3.52	106.0	i
COc1ccc(SCC(O)Cn2c3ccccc3c3ccccc32)c(OC)c1 (stereo not drawn)	x	x	x	x	98.0	x
O=[N+]([O-])c1ccc(N/N=C/c2c[nH]c3ccccc23)cc1	-8.38	-107.7	-3.9	0.24	507.0	+
O=c1c2ccccc2sn1-c1ccccc1F	x	x	0.3	x	105.0	x
COc1cccc(CNC(=O)CCC2CCCN(Cc3ccc4c(c3)CCO4)C2)c1 (stereo not drawn)	0.44	-7.2	3.4	-0.242	96.0	x
CCC(C)NC(=O)c1nc2c(nnn2Cc2ccccc2Cl)c(=O)[nH]1 (stereo not drawn)	0.456	0.8	-4.0	-3.13	98.0	x
O=C(/C=C/c1cn(-c2ccccc2)nc1-c1cccnc1)N1CCCC1	-0.778	-2.2	3.3	-2.81	99.0	x
CC1(C)COC(c2coc3ccccc3c2=O)OC1	1.25	-2.7	-0.7	0.618	103.0	x
O=C(COC(=O)COc1ccc(Cl)cc1Br)NC1CC1	x	x	-2.7	x	101.0	x
COc1ccccc1OCCNC(=O)CCNC(=O)c1ccccc1OC	x	x	-2.1	x	95.0	x
